# Columns and labels:
# [1] = Inhibitory activity against HIV-I mediated cytopathic effect in MT-2 cells; type: functional, cell-based; conditions: Human immunodeficiency virus 1, MT2
# In short: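 1×10^4 MT-2 cells infected with diluted HIV-1 IIIB in RPMI 1640 with 10% FBS, graded compound concentrations; medium changed during culture. On day 6 post-infection, XTT (1 mg/mL) added, formazan read at 450 nm after 4 h; percent CPE inhibition and IC50 calculated.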
# [2] = Inhibitory activity against NC-1 binding to N-36/C-34 peptide complex; type: functional
# In short: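 Sandwich ELISA: N-36 (2 μM) preincubated with graded compound 30 min at 37 °C, then C-34 (2 μM) added for 30 min at 37 °C. Mixture captured on wells coated with rabbit anti-N36(L6)C34 IgG (10 μg/mL), detected with mAb NC-1, biotin anti-mouse IgG, streptavidin-HRP and TMB; A450 read; IC50 via Calcusyn.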
# [3] = tested on: Human immunodeficiency virus 1; experiment: Selectivity index was determined by CC50/IC50 for Cytopathic effect.; type: functional
# In short: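 Ratio of CC50 (XTT viability in uninfected MT-2 cells) to IC50 from HIV-1 IIIB CPE protection in MT-2 cells (XTT read-out, day 6).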
# [4] = Inhibitory activity against HIV-I mediated H9 cells fusion.; type: functional, cell-based, Human immunodeficiency virus 1
# In short: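 Dye transfer fusion assay: BCECF-AM-labeled H9/HIV-1 IIIB cells co-cultured with MT-2 cells (1:10) for 2 h at 37 °C with or without compound. Fused and unfused labeled cells counted by fluorescence microscopy; percent inhibition and IC50 derived.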
# [5] = tested on: MT-2 cells (Homo sapiens); experiment: In vitro for the cytotoxicity in MT-2 cells.
IC50 [1],IC50 [2],IC50 [4],SMILES,Selectivity index [3],CC50 [5]
> 100 µg/mL,> 100 µg/mL,> 100 µg/mL,CC(Nc1ccccc1Cl)c1nc2ccccc2c(=O)n1Cc1ccccc1 (stereo not given),< 1,86.8 µg/mL
> 100 µg/mL,> 100 µg/mL,> 100 µg/mL,Cc1ccc(N(C(=O)Nc2ccc(Cl)c(Cl)c2)C(C)c2nc(O)c3ccccc3n2)c(C)c1 (stereo not given),< 1,39.2 µg/mL
30.8 µg/mL,3.18 µg/mL,21.85 µg/mL,Cc1ccc(/N=N/c2c(S(=O)(=O)O)cc3cc(S(=O)(=O)O)cc(Nc4nc(Cl)nc(N(C)c5ccccc5)n4)c3c2O)c(S(=O)(=O)O)c1,9.43,290 µg/mL
> 100 µg/mL,> 100 µg/mL,> 100 µg/mL,O=C(Nc1ccc(Cl)c(Cl)c1)O/N=C(/c1ccccc1)c1ccc(-c2ccccc2)cc1,< 1,74.7 µg/mL
> 100 µg/mL,> 100 µg/mL,> 100 µg/mL,COc1ccc2c(c1)CCCC2=NOC(=O)Nc1ccccc1-c1ccccc1,< 1,46.8 µg/mL
> 100 µg/mL,> 100 µg/mL,> 100 µg/mL,Cc1ccc(C(=O)Nc2cccc(C(=O)N/N=C/c3ccc(Br)cc3)c2)cc1,< 1,24.9 µg/mL
8.29 µg/mL,0.73 µg/mL,4.95 µg/mL,COc1ccc(S(=O)(=O)O)cc1/N=N/c1c(S(=O)(=O)O)cc2cc(Nc3nc(Nc4ccccc4)nc(Nc4cc(C)c(/N=N/c5cc(S(=O)(=O)O)cc6cc(S(=O)(=O)O)cc(O)c56)cc4OC)n3)ccc2c1O,35.2,292 µg/mL
> 100 µg/mL,> 100 µg/mL,> 100 µg/mL,CC(c1nc2ccc(Cl)cc2c(=O)n1Cc1ccccc1)N(C(=O)c1ccc([N+](=O)[O-])cc1)c1ccc(F)cc1 (stereo not given),< 1,30.2 µg/mL
> 100 µg/mL,> 100 µg/mL,> 100 µg/mL,Cc1ccc(N(C(=O)Nc2cccc(Cl)c2)C(C)c2nc(O)c3ccccc3n2)c(C)c1 (stereo not given),< 1,54 µg/mL
> 100 µg/mL,> 100 µg/mL,> 100 µg/mL,COC(=O)c1cc(C(=O)OC)cc(N(C(=O)Nc2ccc(Cl)c(Cl)c2)C(C)c2nc3ccccc3c(=O)n2Cc2ccccc2)c1 (stereo not given),< 1,20.9 µg/mL
> 100 µg/mL,> 100 µg/mL,> 100 µg/mL,Cc1ccc(N(C(=O)Nc2ccccc2)C(C)c2nc(O)c3ccccc3n2)c(C)c1 (stereo not given),< 1,40.8 µg/mL
> 100 µg/mL,> 100 µg/mL,52.27 µg/mL,O=P(CCP(c1ccccc1)c1ccccc1)(c1ccccc1)c1ccccc1,< 1,28.9 µg/mL
> 100 µg/mL,> 100 µg/mL,> 100 µg/mL,C/C(=N/OC(=O)NS(=O)(=O)c1ccc(C)cc1)c1cc2ccccc2oc1=O,< 1,286 µg/mL

SMILES,IC50 [1],IC50 [2],IC50 [4],Selectivity index [3],CC50 [5]
O=C(Nc1cc([N+](=O)[O-])ccc1-c1ccc([N+](=O)[O-])cc1)c1ccc([N+](=O)[O-])cc1Cl,> 100 µg/mL,> 100 µg/mL,> 100 µg/mL,< 1,47.2 µg/mL
CC[C@H]1CN2CC[C@H]1C[C@@H]2[C@@H](OC(=O)c1ccccc1Cl)c1ccnc2ccc(OC)cc12,> 100 µg/mL,> 100 µg/mL,59.78 µg/mL,< 1,41.3 µg/mL
C=C[C@H]1CN2CC[C@H]1C[C@@H]2[C@@H](OC(=O)c1ccc(OC)cc1)c1ccnc2ccccc12,> 100 µg/mL,> 100 µg/mL,> 100 µg/mL,< 1,74.1 µg/mL
